Assays:
[1] = Study 1001 single-rising-dose plasma pharmacokinetics; type: in vivo, human; settings: for AUC0–24, mean (CV%) / AUC0–∞, mean (CV%) / t max, median (range) / t ½z, mean (CV%): plasma, Study 1001
[2] = Study 1003 SRD cohort plasma pharmacokinetics; type: in vivo, human; settings: fasted
Method in brief: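 Healthy women received a single oral 120 mg dose, then 160 mg after a washout of at least 14 days (placebo-controlled). Plasma was sampled pre-dose and at 0.25–72 h. Free base was measured by validated UPLC–MS/MS after protein precipitation (calibration 0.5–1000 ng mL−1). Noncompartmental parameters used actual sampling times, with values below LLOQ set to zero.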

[3] = Study 1003 MRD cohorts plasma pharmacokinetics; type: in vivo, human; settings: for AUC0–24, mean (CV%) / AUC0–∞, mean (CV%) / C max, mean (CV%) / t max, median (range) / t ½z, mean (CV%): plasma
[4] = Study 1003 MRD cohorts urine pharmacokinetics; type: in vivo, human; settings: for Aet, mean (CV%) / CLR, mean (CV%) / fe,t, mean (CV%): urine, non‐Japanese
Method in brief: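 Urine was collected pre-dose and over 0–6, 6–12 and 12–24 h on Days 1 and 10 of once-daily oral dosing. Free base was measured by validated UPLC–MS/MS after protein precipitation (calibration 1–2000 ng mL−1; LLOQ 1 ng mL−1). Noncompartmental analysis used nominal intervals; values below LLOQ were treated as zero.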

[5] = Study 1003 CSF pharmacokinetics at steady state; type: in vivo, human; settings: 60 mg q.d.
[6] = system: mouse model of Kabuki syndrome; settings: ref [7], cited from earlier work
[7] = system: rodent models of neurodevelopmental disorder; settings: two rodent models of neurodevelopmental disorder; ref [8]; cited from earlier work
[8] = preliminary toxicology studies in animals; no reference given; cited from earlier work
[9] = 20 mg q.d., non‐Japanese, Day 1
[10] = 20 mg q.d., non‐Japanese, Day 10
[11] = 60 mg q.d., non‐Japanese, Day 1
[12] = 60 mg q.d., non‐Japanese, Day 10
[13] = 160 mg q.d., non‐Japanese, Day 1
[14] = 160 mg q.d., non‐Japanese, Day 10
[15] = after multiple dosing (20–160 mg)

Cl.O=C(NC1CCOCC1)c1csc([C@@H]2C[C@H]2NCC2CC2)c1 [TAK‐418]
t ½z ([1]; healthy volunteers, across both studies and doses): 3.13 to 5.36 h | AUC0–24, mean (CV%) ([1]; single oral dose 5 mg): 89.3 (41.1) h*ng mL^−1 | AUC0–∞, mean (CV%) ([1]; single oral dose 5 mg): 92.2 (43.3) h*ng mL^−1 | t max, median (range) ([1]; single oral dose 5 mg): 1.00 (0.98–1.02) h | t ½z, mean (CV%) ([1]; single oral dose 5 mg): 3.133 (14.8) h | AUC0–24, mean (CV%) ([1]; single oral dose 15 mg): 295.8 (21.5) h*ng mL^−1 | AUC0–∞, mean (CV%) ([1]; single oral dose 15 mg): 302.2 (21.8) h*ng mL^−1 | t max, median (range) ([1]; single oral dose 15 mg): 1.00 (1.00–2.00) h | t ½z, mean (CV%) ([1]; single oral dose 15 mg): 4.375 (9.0) h | AUC0–24, mean (CV%) ([1]; single oral dose 30 mg, fasted): 646.3 (7.9) h*ng mL^−1 | AUC0–∞, mean (CV%) ([1]; single oral dose 30 mg, fasted): 661.3 (7.9) h*ng mL^−1 | t max, median (range) ([1]; single oral dose 30 mg, fasted): 1.00 (0.50–1.00) h | t ½z, mean (CV%) ([1]; single oral dose 30 mg, fasted): 4.772 (11.0) h | AUC0–24, mean (CV%) ([1]; single oral dose 40 mg): 690.2 (24.0) h*ng mL^−1 | AUC0–∞, mean (CV%) ([1]; single oral dose 40 mg): 700.0 (24.5) h*ng mL^−1 | t max, median (range) ([1]; single oral dose 40 mg): 1.25 (1.00–1.52) h | t ½z, mean (CV%) ([1]; single oral dose 40 mg): 3.868 (12.7) h | AUC0–24, mean (CV%) ([1]; single oral dose 60 mg): 1553.5 (29.4) h*ng mL^−1 | AUC0–∞, mean (CV%) ([1]; single oral dose 60 mg): 1584.3 (29.9) h*ng mL^−1 | t max, median (range) ([1]; single oral dose 60 mg): 1.00 (1.00–1.00) h | t ½z, mean (CV%) ([1]; single oral dose 60 mg): 4.220 (14.9) h | AUC0–24, mean (CV%) ([2]; single oral dose 120 mg): 3737.2 (19.9) h*ng mL^−1 | AUC0–∞, mean (CV%) ([2]; single oral dose 120 mg): 3828.3 (20.6) h*ng mL^−1 | C max, mean (CV%) ([2]; single oral dose 120 mg): 727.8 (20.0) ng mL^−1 | t max, median (range) ([2]; single oral dose 120 mg): 1.50 (1.00–1.50) h | t ½z, mean (CV%) ([2]; single oral dose 120 mg): 5.188 (9.9) h | AUC0–24, mean (CV%) ([2]; single oral dose 160 mg): 4350.0 (31.0) h*ng mL^−1 | AUC0–∞, mean (CV%) ([2]; single oral dose 160 mg): 4466.8 (31.7) h*ng mL^−1 | C max, mean (CV%) ([2]; single oral dose 160 mg): 796.3 (36.2) ng mL^−1 | t max, median (range) ([2]; single oral dose 160 mg): 1.25 (1.00–2.00) h | t ½z, mean (CV%) ([2]; single oral dose 160 mg): 4.847 (14.1) h | PK linearity point estimate, Day 10 AUC0–24 compared with Day 1 AUC0–∞ ([3]; 20 mg q.d.): 1.29 | AUC0–24, Japanese vs non‐Japanese participants ([3]; 20 mg, Day 1): 1.21 fold | AUC0–24, Japanese compared with non‐Japanese participants ([3]; 20 mg, Day 10 steady state): approximately the same | PK linearity point estimate, Day 10 AUC0–24 compared with Day 1 AUC0–∞ ([3]; 60 mg q.d.): 1.13 | PK linearity point estimate, Day 10 AUC0–24 compared with Day 1 AUC0–∞ ([3]; 160 mg q.d.): 1.06 | mean terminal disposition phase half‐life (t ½z) at steady state ([3]; 20–160 mg q.d.): 4.35 to 5.36 h | median t max at steady state ([3]; Day 10, 20–160 mg q.d.): 1.00 to 1.26 h | AUC0–24, mean (CV%) ([3]; 20 mg q.d., Japanese, Day 1): 610.3 (14.4) h*ng mL^−1 | AUC0–∞, mean (CV%) ([3]; 20 mg q.d., Japanese, Day 1): 619.0 (14.8) h*ng mL^−1 | C max, mean (CV%) ([3]; 20 mg q.d., Japanese, Day 1): 154.7 (6.0) ng mL^−1 | t max, median (range) ([3]; 20 mg q.d., Japanese, Day 1): 1.00 (0.50–1.50) h | AUC0–24, mean (CV%) ([3]; 20 mg q.d., Japanese, Day 10): 677.3 (10.9) h*ng mL^−1 | C max, mean (CV%) ([3]; 20 mg q.d., Japanese, Day 10): 171.3 (6.0) ng mL^−1 | t max, median (range) ([3]; 20 mg q.d., Japanese, Day 10): 1.00 (1.00–1.50) h | t ½z, mean (CV%) ([3]; 20 mg q.d., Japanese, Day 10): 4.350 (14.4) h | AUC0–24, mean (CV%) [3, 9]: 503.3 (32.9) h*ng mL^−1 | AUC0–∞, mean (CV%) [3, 9]: 515.3 (33.4) h*ng mL^−1 | C max, mean (CV%) [3, 9]: 85.2 (33.8) ng mL^−1 | t max, median (range) [3, 9]: 1.75 (1.00–3.00) h | AUC0–24, mean (CV%) [3, 10]: 668.2 (34.2) h*ng mL^−1 | C max, mean (CV%) [3, 10]: 117.8 (30.1) ng mL^−1 | t max, median (range) [3, 10]: 1.26 (1.00–2.00) h | t ½z, mean (CV%) [3, 10]: 4.997 (10.1) h | AUC0–24, mean (CV%) [3, 11]: 1445.5 (24.4) h*ng mL^−1 | AUC0–∞, mean (CV%) [3, 11]: 1476.7 (25.4) h*ng mL^−1 | C max, mean (CV%) [3, 11]: 276.0 (21.6) ng mL^−1 | t max, median (range) [3, 11]: 1.50 (1.00–4.00) h | AUC0–24, mean (CV%) [3, 12]: 1660.5 (25.4) h*ng mL^−1 | C max, mean (CV%) [3, 12]: 307.2 (17.0) ng mL^−1 | t max, median (range) [3, 12]: 1.250 (1.00–3.00) h | t ½z, mean (CV%) [3, 12]: 4.923 (17.8) h | AUC0–24, mean (CV%) [3, 13]: 3747.3 (6.4) h*ng mL^−1 | AUC0–∞, mean (CV%) [3, 13]: 3822.0 (5.7) h*ng mL^−1 | C max, mean (CV%) [3, 13]: 679.3 (28.8) ng mL^−1 | t max, median (range) [3, 13]: 1.50 (1.00–3.00) h | AUC0–24, mean (CV%) [3, 14]: 4058.3 (6.1) h*ng mL^−1 | C max, mean (CV%) [3, 14]: 697.7 (14.7) ng mL^−1 | t max, median (range) [3, 14]: 1.00 (1.00–1.50) h | t ½z, mean (CV%) [3, 14]: 5.357 (8.7) h | renal clearance [4, 15]: 5.12 to 7.81 L/h | renal excretion [4, 15]: 15.45–20.06% | Aet, mean (CV%) ([4]; 20 mg q.d., Day 1): 2.858 (25.1) mg | CLR, mean (CV%) ([4]; 20 mg q.d., Day 1): 5.813 (16.4) L h^−1 | fe,t, mean (CV%) ([4]; 20 mg q.d., Day 1): 14.283 (25.1) % | Aet, mean (CV%) ([4]; 20 mg q.d., Day 10): 3.090 (28.4) mg | CLR, mean (CV%) ([4]; 20 mg q.d., Day 10): 5.120 (38.2) L h^−1 | fe,t, mean (CV%) ([4]; 20 mg q.d., Day 10): 15.453 (28.4) % | Aet, mean (CV%) ([4]; 60 mg q.d., Day 1): 11.423 (28.4) mg | CLR, mean (CV%) ([4]; 60 mg q.d., Day 1): 8.365 (41.5) L h^−1 | fe,t, mean (CV%) ([4]; 60 mg q.d., Day 1): 19.050 (28.4) % | Aet, mean (CV%) ([4]; 60 mg q.d., Day 10): 11.087 (31.1) mg | CLR, mean (CV%) ([4]; 60 mg q.d., Day 10): 6.740 (25.1) L h^−1 | fe,t, mean (CV%) ([4]; 60 mg q.d., Day 10): 18.475 (31.1) % | Aet, mean (CV%) ([4]; 160 mg q.d., Day 1): 28.500 (11.0) mg | CLR, mean (CV%) ([4]; 160 mg q.d., Day 1): 7.583 (4.9) L h^−1 | fe,t, mean (CV%) ([4]; 160 mg q.d., Day 1): 17.800 (11.0) % | Aet, mean (CV%) ([4]; 160 mg q.d., Day 10): 32.067 (37.3) mg | CLR, mean (CV%) ([4]; 160 mg q.d., Day 10): 7.807 (32.7) L h^−1 | fe,t, mean (CV%) ([4]; 160 mg q.d., Day 10): 20.060 (37.2) % | mean C max in CSF ([5]; Day 10, CV% 24.7): 85.20 ng mL^ −1 | mean AUC0–24 in CSF ([5]; Day 10, CV% 26.5): 611.0 ng·h/mL | visuospatial learning and memory defects ([6]; after 2 weeks of treatment, compared with vehicle control): visuospatial learning and memory defects were rescued | H3K4 histone modification defects ([6]; mouse model of Kabuki syndrome): rescued H3K4 histone modification defects | adult neurogenesis in the hippocampus ([6]; mouse model of Kabuki syndrome): dose‐dependently normalized adult neurogenesis in the hippocampus | autism symptoms [7]: improved autism symptoms | toxicology findings [8]: testicular findings in a single species

Source: article PMC9290503 (British Journal of Clinical Pharmacology, 2021)
